From ChEMBL document CHEMBL1134384, “Development of new carboxylic acid-based MMP inhibitors derived from functionalized propargylglycines” (J Med Chem, 2001) come the findings set out here.

Molecules are shown by their SMILES. ≈ marks a conversion by molar mass, not a printed value.

In data set [1] the target is Stromelysin-1 (Homo sapiens, UniProt P08254). Briefly: Inhibitory activity against human matrix metalloprotease-3 (MMP-3) ([…]).
Data set [2] addresses T1, Interstitial collagenase (Homo sapiens, UniProt P03956).
T1 sequence (P03956 whole entry): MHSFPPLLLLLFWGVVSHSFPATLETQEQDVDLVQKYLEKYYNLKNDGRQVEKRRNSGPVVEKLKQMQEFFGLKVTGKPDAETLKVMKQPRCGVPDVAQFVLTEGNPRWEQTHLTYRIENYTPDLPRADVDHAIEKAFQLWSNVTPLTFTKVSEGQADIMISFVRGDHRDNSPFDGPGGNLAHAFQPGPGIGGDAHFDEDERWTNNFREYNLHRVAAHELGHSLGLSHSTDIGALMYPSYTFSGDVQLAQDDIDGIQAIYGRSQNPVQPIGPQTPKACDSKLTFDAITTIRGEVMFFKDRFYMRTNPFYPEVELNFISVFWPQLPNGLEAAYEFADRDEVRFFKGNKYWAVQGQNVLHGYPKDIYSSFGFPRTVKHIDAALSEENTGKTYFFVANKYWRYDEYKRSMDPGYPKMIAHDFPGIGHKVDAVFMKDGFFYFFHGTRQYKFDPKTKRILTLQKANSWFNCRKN
Put plainly: Inhibitory activity against human matrix metalloprotease-1 in quenched fluorescence assay at […]. An outline of the steps:
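Quenched fluorescence assay using truncated human recombinant enzymes expressed in E. coli, at final concentrations of 8 nM for MMP-1 and 16 nM for MMP-3. Substrate was Mca-Pro-Leu-Gly-Leu-Dpa-Ala-Arg-NH₂ at 4 μM, at 25 °C, in 50 mM Tris pH 7.5, 0.2 M NaCl, 5 mM CaCl₂, 0.02% Brij-35. Fluorescence (ex 328/em 393 nm) was read kinetically for 30 min. Eight inhibitor concentrations were tested and IC50 was fitted from Vi/V0.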

For data set [3], the target named is Collagenase 3 (Homo sapiens, UniProt P45452). Put plainly: Inhibitory activity against human matrix metalloprotease-13 in quenched fluorescence assay at pH 7.4.
Data set [4] concerns the target 72 kDa type IV collagenase (Homo sapiens, UniProt P08253). Briefly: Inhibitory activity against matrix metalloprotease-2 (MMP-2) in quenched fluorescence assay at […]. An outline of the steps: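 Full-length human recombinant proMMP-2 from CHO cells was activated with 1 mM APMA for 45 min and used at 1 nM final. Cleavage of 4 μM Mca-Pro-Leu-Gly-Leu-Dpa-Ala-Arg-NH₂ was followed at 25 °C in Tris pH 7.5/NaCl/CaCl₂/Brij-35 buffer, with fluorescence read kinetically for 30 min. IC50 came from 8 inhibitor concentrations.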

The nature of data set [5]: Solubility was determined at a pH of […]. The format is physicochemical. Particulars: pH 7.

As a reminder, the IC50 is the concentration at which inhibition is half-maximal. Read a high IC50 as weaker potency in that assay. The solubility is how much of the substance goes into solution per volume. The low end stands for little dissolved substance, the high end for much dissolved substance.

Chain of Stromelysin-1 (P08254 whole entry): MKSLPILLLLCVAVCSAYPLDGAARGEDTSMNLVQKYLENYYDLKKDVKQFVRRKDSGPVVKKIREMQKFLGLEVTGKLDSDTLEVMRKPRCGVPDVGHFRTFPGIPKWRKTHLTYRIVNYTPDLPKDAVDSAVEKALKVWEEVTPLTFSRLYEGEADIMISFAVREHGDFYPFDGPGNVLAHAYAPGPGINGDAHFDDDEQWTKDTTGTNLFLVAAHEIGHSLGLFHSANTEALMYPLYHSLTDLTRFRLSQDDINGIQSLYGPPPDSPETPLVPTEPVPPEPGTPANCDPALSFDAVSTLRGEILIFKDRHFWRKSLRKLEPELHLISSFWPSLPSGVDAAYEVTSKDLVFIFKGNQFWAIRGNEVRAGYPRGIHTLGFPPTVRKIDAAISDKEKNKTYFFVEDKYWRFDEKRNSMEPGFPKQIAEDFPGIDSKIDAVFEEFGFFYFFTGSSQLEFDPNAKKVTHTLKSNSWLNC
Chain of 72 kDa type IV collagenase (P08253 whole entry): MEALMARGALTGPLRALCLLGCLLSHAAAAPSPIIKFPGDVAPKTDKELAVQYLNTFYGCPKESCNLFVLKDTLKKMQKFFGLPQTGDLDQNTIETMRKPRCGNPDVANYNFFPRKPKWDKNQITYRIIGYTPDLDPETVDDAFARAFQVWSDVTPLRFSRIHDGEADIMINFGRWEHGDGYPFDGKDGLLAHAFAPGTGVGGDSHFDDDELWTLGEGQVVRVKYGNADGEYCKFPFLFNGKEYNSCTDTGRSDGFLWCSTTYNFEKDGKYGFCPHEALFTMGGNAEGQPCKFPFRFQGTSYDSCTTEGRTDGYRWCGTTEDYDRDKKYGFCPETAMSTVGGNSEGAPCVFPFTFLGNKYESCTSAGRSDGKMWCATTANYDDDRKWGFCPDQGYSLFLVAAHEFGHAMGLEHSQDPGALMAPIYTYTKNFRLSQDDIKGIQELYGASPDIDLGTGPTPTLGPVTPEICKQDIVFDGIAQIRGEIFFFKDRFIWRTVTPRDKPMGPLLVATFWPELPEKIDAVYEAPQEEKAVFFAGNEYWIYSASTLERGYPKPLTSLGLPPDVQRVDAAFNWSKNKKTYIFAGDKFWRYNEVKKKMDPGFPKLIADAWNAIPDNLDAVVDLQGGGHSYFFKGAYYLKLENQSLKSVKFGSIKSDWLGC

For `Cc1ccc(C#Cc2ccc(S(=O)(=O)NC(CC#Cc3ccccc3)C(=O)O)cc2)cc1` (centres undefined), the IC50 in data set [1] is 22100 nM; in data set [2] it was over 10000 nM; in data set [3], 89 nM; in data set [4] it was 19 nM.
On the same counts, the results for `COCC#CCC(NS(=O)(=O)c1ccc(NC(=O)N2CCOCC2)cc1)C(=O)O` (centres undefined) are over 10000 nM, over 10000 nM, over 10000 nM and 2770 nM.
On the same counts, the results for `COCCOCOCC#CCC(NS(=O)(=O)c1ccc(-c2ccc(OC)cc2)cc1)C(=O)O` (centres undefined) are 2340 nM, 6510 nM, 88 nM and 33 nM.
As to `CSc1ccc(-c2ccc(S(=O)(=O)NC(CC#CCN3CCOCC3)C(=O)O)cc2)cc1` (centres undefined), the results for the IC50 in data set [1], in data set [2] and in data set [4] were 5060 nM, 11500 nM and 24 nM, respectively.
Consider `O=C(O)C(CC#Cc1ccccc1)NS(=O)(=O)c1ccc(-c2ccc(F)cc2)cc1` (centres undefined), for which the IC50 in data set [1] amounted to 8900 nM; in data set [2], 5600 nM; in data set [3] it was 231 nM; in data set [4], 175 nM.
Consider `COc1ccc(-c2ccc(S(=O)(=O)NC(CC#CCN3CCN(C(=O)OC(C)(C)C)CC3)C(=O)O)cc2)cc1` (centres undefined), for which the IC50 in data set [1] is over 10000 nM; in data set [2], over 10000 nM; in data set [4], 661 nM.
With `COc1ccc(-c2ccc(S(=O)(=O)NC(CC#CCN3CCCC3)C(=O)O)cc2)cc1` (centres undefined), the IC50 in data set [1] is over 10000 nM; in data set [2] it was over 10000 nM; in data set [4], 100 nM.
`CSc1ccc(-c2ccc(S(=O)(=O)NC(CC#Cc3ccccc3)C(=O)O)cc2)cc1` (centres undefined): the IC50 in data set [1] is 3400 nM; in data set [2] it was 631 nM; in data set [3] it was 16 nM; in data set [4], 6 nM.
As to `COc1ccc(-c2ccc(S(=O)(=O)NC(CC#Cc3ccccc3)C(=O)O)s2)cc1` (centres undefined), the values for the IC50 in data set [1], in data set [2] and in data set [4] were 1320 nM, 3250 nM and 20 nM, respectively. Also, in data set [5], the concentration in solution (solubility) came to 30 µg/mL (≈ 67.9 µM).
As to `O=C(Nc1ccc(S(=O)(=O)NC(CC#Cc2ccccc2)C(=O)O)cc1)c1ccc(Cl)cc1` (centres undefined), the half-maximal inhibitory concentration (IC50) was 3570 nM in data set [1], over 10000 nM in data set [2], 127 nM in data set [3] and 6 nM in data set [4].
For `O=C(O)C(CC#Cc1ccccc1)NS(=O)(=O)c1ccc(-c2ccc(Oc3ccccc3)cc2)cc1` (centres undefined) the same measures were 4560 nM, over 10000 nM, 2150 nM and 1470 nM.
On the same counts, the results for `COCC#CCC(NS(=O)(=O)c1ccc(NC(=O)c2ccc(Br)cc2)cc1)C(=O)O` (centres undefined) are 8620 nM, over 10000 nM, 270 nM and 6 nM.
Turning to `COc1ccc(-c2ccc(S(=O)(=O)NC(CC#Cc3ccc(N4CCOCC4)cc3)C(=O)O)cc2)cc1` (centres undefined), the 50% inhibitory concentration (IC50) is 14600 nM in data set [1], over 10000 nM in data set [2] and 158 nM in data set [4].
On the same counts, the results for `COc1ccc(-c2ccc(S(=O)(=O)NC(CC#CCN3CCOCC3)C(=O)O)cc2)cc1` (centres undefined) are 10700 nM, 13700 nM and 104 nM.
Consider `O=C(O)C(CC#Cc1ccccc1)NS(=O)(=O)c1ccc(Oc2ccccc2)cc1` (centres undefined), for which the IC50 in data set [1] was 4560 nM; in data set [2] it was over 10000 nM; in data set [3], 2150 nM; in data set [4] it was 1480 nM.
In the case of `COCC#CCC(NS(=O)(=O)c1ccc(NC(=O)c2ccc(OC)cc2)cc1)C(=O)O` (centres undefined), the figures for the IC50 in data set [1], in data set [2] and in data set [4] were 9000 nM, over 10000 nM and 8 nM, respectively. In addition, in data set [5], the concentration in solution (solubility) came to 3200 µg/mL (≈ 7170 µM).
For the molecule `COc1ccc(-c2ccc(S(=O)(=O)NC(CC#CCN3CCN(c4ccccc4)CC3)C(=O)O)cc2)cc1` (centres undefined), the figures for the IC50 in data set [1], in data set [2] and in data set [4] were over 10000 nM, over 10000 nM and 547 nM, respectively.
Turning to `COc1ccc(S(=O)(=O)c2csc(S(=O)(=O)NC(CC#Cc3ccccc3)C(=O)O)c2)cc1` (centres undefined), the IC50 in data set [1], in data set [2], in data set [3] and in data set [4] was over 10000 nM each time.
Take `O=C(Nc1ccc(S(=O)(=O)NC(CC#CCOc2ccccc2)C(=O)O)cc1)c1ccc(Br)cc1` (centres undefined): the IC50 in data set [1] is 2850 nM; in data set [2] it was over 10000 nM; in data set [4], 9 nM. For the same molecule, the solubility in data set [5] was 50 µg/mL (≈ 89.7 µM).
As to `COc1ccc(-c2ccc(S(=O)(=O)NC(C(=O)O)[C@@H](C#Cc3ccccc3)OC)cc2)cc1` (some centres undefined), the IC50 stood at 3700 nM in data set [1], 4200 nM in data set [2], 81 nM in data set [3] and 31 nM in data set [4].
On the same counts, the results for `O=C(O)C(CC#CCOc1ccccc1)NS(=O)(=O)c1ccc(-c2ccc(Br)cc2)cc1` (centres undefined) are 1810 nM, over 10000 nM, 254 nM and 23 nM.
On the same counts, the results for `COc1ccc(-c2ccc(S(=O)(=O)NC(CC#CCc3ccccc3)C(=O)O)cc2)cc1` (centres undefined) are 777 nM, 3340 nM, 22 nM and 33 nM.
`O=C(O)C(CC#CCN1CCOCC1)NS(=O)(=O)c1ccc(-c2ccccc2)cc1` (centres undefined): the IC50 in data set [1] is over 10000 nM; in data set [2], over 10000 nM; in data set [4], 297 nM.
On to `O=C(O)C(CC#Cc1ccccc1)NS(=O)(=O)c1ccc(-c2ccc(-c3ccccc3)cc2)cc1` (centres undefined), for which the IC50 in data set [1] was over 10000 nM; in data set [2] it was over 10000 nM; in data set [3], 59 nM; in data set [4] it was 29 nM.
In the case of `COCC#CCC(NS(=O)(=O)c1ccc(NC(=O)N2CCCC2)cc1)C(=O)O` (centres undefined), the IC50 in data set [1] was over 10000 nM; in data set [2], over 10000 nM; in data set [3] it was 16900 nM; in data set [4], 567 nM.
For `O=C(O)C(CC#Cc1ccccc1)NS(=O)(=O)c1ccc(/N=N/c2ccccc2)cc1` (centres undefined), the results for the IC50 in data set [1] and in data set [4] were 16300 nM and 87 nM, respectively.
As to `COc1ccc(S(=O)(=O)c2ccc(S(=O)(=O)NC(CC#Cc3ccccc3)C(=O)O)s2)cc1` (centres undefined), the IC50 in data set [1], in data set [2], in data set [3] and in data set [4] was over 10000 nM in each case.
With `COCCOc1ccc(-c2ccc(S(=O)(=O)NC(CC#Cc3ccccc3)C(=O)O)cc2)cc1` (centres undefined), the IC50 was 2430 nM in data set [1], over 10000 nM in data set [2], 50 nM in data set [3] and 26 nM in data set [4].
As to `COc1ccc(-c2ccc(S(=O)(=O)NC(CC#CCN3CCN(S(C)(=O)=O)CC3)C(=O)O)cc2)cc1` (centres undefined), the concentration for half-maximal inhibition (IC50) was over 10000 nM in data set [1], over 10000 nM in data set [2] and 1160 nM in data set [4].
Regarding `O=C(O)C(CC#CCN1CCCC1)NS(=O)(=O)c1ccc(-c2ccccc2)cc1` (centres undefined), the IC50 in data set [1] is over 10000 nM; in data set [2] it was over 10000 nM; in data set [3] it was 3050 nM; in data set [4] it was 380 nM.
As to `COc1ccc(-c2ccc(S(=O)(=O)NC(C(=O)O)[C@@H](C#Cc3ccccc3)OCc3ccccc3)cc2)cc1` (some centres undefined), the IC50 in data set [1] is 4270 nM; in data set [2] it was over 10000 nM; in data set [3] it was 14 nM; in data set [4], 8 nM.
As for `CCCCOc1ccc(S(=O)(=O)NC(CC#Cc2ccccc2)C(=O)O)cc1` (centres undefined), the figures for the half-maximal inhibitory concentration (IC50) in data set [1] and in data set [3] were 15400 nM and 2040 nM, respectively.
As to `CCOc1cccc(-c2ccc(S(=O)(=O)NC(CC#Cc3ccccc3)C(=O)O)cc2)c1` (centres undefined), the IC50 is over 10000 nM in data set [2], over 1600 nM in data set [3] and 2390 nM in data set [4].
